Results as given in ChEMBL document CHEMBL3997803, “Accepting the Invitation to Open Innovation in Malaria Drug Discovery: Synthesis, Biological Evaluation, and Investigation on the Structure-Activity Relationships of Benzo[b]thiophene-2-carboxamides as Antimalarial Agents” (J Med Chem, 2017).
The source made the active and inactive calls. The rule behind the calls is not given here.

Experiments:
Plasmodium falciparum [1] = assay: Anti-parasitic activity against CQ-sensitive Plasmodium falciparum D10 assessed as growth inhibition by measuring increase in LDH release after 72 hrs by spectrophotometric method; assay type: functional; conditions: D10, 72 h
In short: (§1)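 Asynchronous cultures (parasitemia 1–1.5%, 1% final hematocrit, human A+ RBCs) in RPMI 1640 with 1% AlbuMax, 0.01% hypoxanthine, 20 mM HEPES, 2 mM glutamine. Serial dilutions from DMSO stocks (final DMSO <1%). IC50 as mean ± SD of ≥3 experiments in duplicate.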

Plasmodium falciparum [2] = assay: Anti-parasitic activity against CQ-resistant Plasmodium falciparum W2 assessed as growth inhibition by measuring increase in LDH release after 72 hrs by spectrophotometric method; assay type: functional; conditions: W2, 72 h; in short: as §1
HMEC-1 = assay: Antiproliferative activity against SV40 large T-antigen 38 immortalized HMEC1 cells after 72 hrs by MTT assay; assay type: cell-based; conditions: Homo sapiens, HMEC-1, 72 h
In short: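 HMEC-1 cells (SV40 large T-antigen immortalized) grown in MCDB 131 with 10% fetal calf serum, 10 ng/mL EGF, 1 μg/mL hydrocortisone, 2 mM glutamine, penicillin/streptomycin, 20 mM Hepes. Treated with serial dilutions for 72 h; proliferation read by MTT. IC50 = dose inhibiting growth 50%; mean and SD of at least three experiments in duplicate.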

[3] = Selectivity index, ratio of IC50 for SV40 large T-antigen 38 immortalized HMEC1 cells to IC50 for CQ-sensitive Plasmodium falciparum D10; assay type: toxicity; conditions: human, read-out: Ratio IC50
[4] = Selectivity index, ratio of IC50 for SV40 large T-antigen 38 immortalized HMEC1 cells to IC50 for CQ-resistant Plasmodium falciparum W2; assay type: toxicity; conditions: human, read-out: Ratio IC50
[5] = Stability of the compound in RPMI 1640 medium at 1 uM up to 24 hrs by HPLC-MS/MS method; assay type: physicochemical
[6] = Half-life in human liver microsomes at 1 uM in presence of NADPH by HPLC-MS/MS method; assay type: ADME, microsome
Escherichia coli [7] = assay: Inhibition of Escherichia coli ClpB ATP hydrolysis activity at 2 uM after 15 mins by spectrophotometric method
In short: (§2)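 E. coli ClpB (concentration as monomer) assayed at 37 °C in 100 mM Tris/HCl pH 8, 1 mM DTT, 1 mM EDTA, 10 mM MgCl2. Reaction started by adding ClpB to buffer holding compound (DMSO stock diluted in buffer) and 4 mM ATP. Inorganic phosphate released from ATP quantified; matching DMSO amounts as controls.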

[8] = Inhibition of recombinant histidine-tagged Plasmodium falciparum choline kinase expressed in Escherichia coli using choline as substrate after 30 mins by HTRF method
Plasmodium falciparum [9] = assay: Antiparasitic activity against Plasmodium falciparum 3D7 infected in erythrocytes after 72 hrs by SYBR Green 1 dye-based assay; assay type: functional, cell-based; conditions: 3D7, 72 h
Escherichia coli [10] = assay: Inhibition of Escherichia coli ClpB ATP hydrolysis activity at 1.7 uM after 15 mins by spectrophotometric method; in short: as §2

Row | SMILES | IC50 (Plasmodium falciparum [1]) | IC50 (Plasmodium falciparum [2]) | further results
1 | C[C@@H]1CN(C(=O)c2sc3ccccc3c2Cl)C[C@@H](C)O1 | 0.645 µM | 2.69 µM | IC50 (HMEC-1): 154 µM; selectivity ratio [3]: 250 to 5000; selectivity ratio [4]: 250 to 5000
2 | C[C@@H]1CN(C(=O)c2sc3c(Cl)c(Cl)ccc3c2Cl)C[C@H](C)O1 | 2.22 µM | 7.44 µM | –
3 | C[C@@H]1CN(C(=O)c2sc3cc(F)ccc3c2Cl)C[C@H](C)O1 | 0.074 µM | 0.455 µM | Stability [5]: Stable
4 | C[C@@H]1CN(C(=O)c2sc3ccccc3c2NCc2ccccc2)C[C@H](C)O1 | 2.62 µM | 9.77 µM | –
5 | COc1c(C(=O)N2C[C@@H](C)O[C@@H](C)C2)sc2ccccc12 | 0.429 µM | 1.73 µM | –
6 | C[C@@H]1CN(C(=O)c2sc3ccccc3c2Cl)C[C@H](C)O1 | 0.037 µM | 0.184 µM | IC50 (HMEC-1): 195 µM; half-life at 1 µM [6]: 40 min; Stability [5]: Stable; inhibition (Escherichia coli [7]): inactive; selectivity ratio [3]: 250 to 5000; selectivity ratio [4]: 250 to 5000; IC50 [8]: 6.3 µM; EC50 (Plasmodium falciparum [9]): 0.3 µM
7 | CC(=O)N1CCN(C(=O)c2cc3ccccc3s2)CC1 | 10.9 µM | 7.75 µM | –
8 | CC1CN(C(=O)c2cc3ccccc3o2)CC(C)N1 (stereo not drawn) | > 15 µM | > 15 µM | –
9 | CCc1c(C(=O)N2C[C@@H](C)O[C@@H](C)C2)sc2ccccc12 | 0.682 µM | 2.31 µM | –
10 | O=C(c1cc2ccccc2s1)N1CCOCC1 | > 15 µM | > 15 µM | –
11 | CC1CN(C(=O)c2sc3ccccc3c2Cl)CC(C)N1 (stereo not drawn) | 4.91 µM | 14.7 µM | –
12 | CC1CN(C(=O)c2cc3ccccc3[nH]2)CC(C)N1 (stereo not drawn) | > 15 µM | > 15 µM | –
13 | O=C(Nc1ccncc1)c1sc2ccccc2c1Cl | > 15 µM | > 15 µM | Stability [5]: Stable
14 | CC1CN(C(=O)c2sc3ccccc3c2Cl)CC(C)O1 (stereo not drawn) | – | 0.26 µM | –
15 | C[C@@H]1CN(C(=O)c2cc3ccccc3s2)C[C@H](C)O1 | 1.82 µM | 8.54 µM | –
16 | C[C@@H]1CN(C(=O)c2sc3ccccc3c2OCc2ccc(Cl)cc2)C[C@H](C)O1 | 0.186 µM | 0.728 µM | IC50 (HMEC-1): 48 µM; selectivity ratio [3]: 250 to 5000; selectivity ratio [4]: 250 to 5000
17 | CCN(CC)C(=O)c1sc2ccccc2c1Cl | > 15 µM | > 15 µM | –
18 | C[C@@H]1CN(C(=O)c2sc3cc(Cl)ccc3c2Cl)C[C@H](C)O1 | 0.407 µM | 2.09 µM | –
19 | Cc1c(C(=O)N2C[C@@H](C)O[C@@H](C)C2)sc2ccccc12 | 0.226 µM | 0.753 µM | IC50 (HMEC-1): 142 µM; half-life at 1 µM [6]: 44 min; inhibition (Escherichia coli [10]): inactive; selectivity ratio [3]: 250 to 5000; selectivity ratio [4]: 250 to 5000
